ChEMBL document CHEMBL1142962, “Antiproliferative prenylated stilbenes and flavonoids from Macaranga alnifolia from the Madagascar rainforest” (J Nat Prod, 2007)

Assays:
Format in all cases: functional
Settings in all cases: Homo sapiens
HT-29 = assay: Growth inhibition of HT29 cells
Summary of the method: (§1)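 Tested in the NCI 60 human tumour cell line screen, which was run by NCI. The value for each line is the GI50, the concentration giving 50% growth inhibition. Results are also shown as a mean graph across the full panel.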

KM12 = assay: Growth inhibition of KM12 cells
SW-620 = assay: Growth inhibition of SW620 cells; summary of the method: as §1
SF-268 = assay: Growth inhibition of SF268 cells
SF-295 = assay: Growth inhibition of SF295 cells
SF-539 = assay: Growth inhibition of SF539 cells; summary of the method: as §1
SNB-19 = assay: Growth inhibition of SNB19 cells
SNB-75 = assay: Growth inhibition of SNB75 cells
U-251 = assay: Growth inhibition of U251 cells
LOX IMVI = assay: Growth inhibition of LOX IMVI cells; summary of the method: as §1
M14 = assay: Growth inhibition of M14 cells; summary of the method: as §1
SK-MEL-2 = assay: Growth inhibition of SK-MEL-2 cells
SK-MEL-28 = assay: Growth inhibition of SK-MEL-28 cells; summary of the method: as §1
SK-MEL-5 = assay: Growth inhibition of SK-MEL-5 cells
UACC-257 = assay: Growth inhibition of UACC257 cells; summary of the method: as §1
UACC-62 = assay: Growth inhibition of UACC62 cells
786-0 = assay: Growth inhibition of 786-0 cells
ACHN = assay: Growth inhibition of ACHN cells
SN12C = assay: Growth inhibition of SN12C cells; summary of the method: as §1
TK-10 = assay: Growth inhibition of TK10 cells
UO-31 = assay: Growth inhibition of UO31 cells
PC-3 = assay: Growth inhibition of PC3 cells
DU-145 = assay: Growth inhibition of DU145 cells; summary of the method: as §1
MCF7 = assay: Growth inhibition of MCF7 cells; summary of the method: as §1
NCI/ADR-RES = assay: Growth inhibition of NCI/ADR-RES cells
MDA-MB-231 = assay: Growth inhibition of MDA-MB-231/ATCC cells; summary of the method: as §1
[1] = Growth inhibition of HS 578T cells
MDA-MB-435 = assay: Growth inhibition of MDA-MB-435 cells
[2] = read-out: Log LC50 (the source's name) (converted)

With `COc1cc(/C=C/c2cc(O)c(CC=C(C)C)c(O)c2)cc2c1O[C@]1(C)C[C@@H](O)[C@@H](O)C(C)(C)[C@H]1C2` [SCHWEINFURTHIN E] the GI50 (HT-29) was 1290 nM, the CC50 (HT-29; [2]) was > 100 µM and the GI50 (KM12) was 457 nM. It also gave a CC50 (KM12; [2]) of 9.55 µM, a TGI (KM12; read-out: Log TGI (converted)) of 2240 nM and a GI50 (SW-620) of 110 nM. For the same molecule, the CC50 (SW-620; [2]) was > 100 µM, the TGI (SW-620; read-out: Log TGI (converted)) was 2040 nM and the GI50 (SF-268) was 2630 nM. The CC50 (SF-268; [2]) was > 100 µM, the TGI (SF-268; read-out: Log TGI (converted)) was > 100 µM and the GI50 (SF-295) was < 10 nM. For the same molecule, the CC50 (SF-295; [2]) was < 10 nM, the TGI (SF-295; read-out: Log TGI (converted)) was < 10 nM and the GI50 (SF-539) was < 10 nM. The TGI (SF-539; read-out: Log TGI (converted)) was 158 nM, the GI50 (SNB-19) was 11 µM and the CC50 (SNB-19; [2]) was > 100 µM. The TGI (SNB-19; read-out: Log TGI (converted)) was > 100 µM, the GI50 (SNB-75) was 1740 nM and the CC50 (SNB-75; [2]) was > 100 µM. The TGI (SNB-75; read-out: Log TGI (converted)) was 20 µM, the GI50 (U-251) was < 10 nM and the CC50 (U-251; [2]) was 32.4 µM. It also gave a TGI (U-251; read-out: Log TGI (converted)) of 3.98 µM, a GI50 (LOX IMVI) of 646 nM and a CC50 (LOX IMVI; [2]) of 6.17 µM. For the same molecule, the TGI (LOX IMVI; read-out: Log TGI (converted)) was 2340 nM, the GI50 (M14) was < 10 nM and the CC50 (M14; [2]) was 4.27 µM. The TGI (M14; read-out: Log TGI (converted)) was 288 nM, the GI50 (SK-MEL-2) was 3.72 µM and the CC50 (SK-MEL-2; [2]) was > 100 µM. For the same molecule, the TGI (SK-MEL-2; read-out: Log TGI (converted)) was > 100 µM, the GI50 (SK-MEL-28) was 372 nM and the CC50 (SK-MEL-28; [2]) was > 100 µM. The TGI (SK-MEL-28; read-out: Log TGI (converted)) was 5.25 µM, the GI50 (SK-MEL-5) was 661 nM and the CC50 (SK-MEL-5; [2]) was 5.62 µM. The TGI (SK-MEL-5; read-out: Log TGI (converted)) was 2240 nM, the GI50 (UACC-257) was 166 nM and the CC50 (UACC-257; [2]) was 37.2 µM. For the same molecule, the TGI (UACC-257; read-out: Log TGI (converted)) was 3.63 µM, the GI50 (UACC-62) was < 10 nM and the CC50 (UACC-62; [2]) was 4.07 µM. For the same molecule, the TGI (UACC-62; read-out: Log TGI (converted)) was 372 nM, the GI50 (786-0) was < 10 nM and the CC50 (786-0; [2]) was 9.77 µM. The TGI (786-0; read-out: Log TGI (converted)) was 1070 nM, the GI50 (ACHN) was 372 nM and the CC50 (ACHN; [2]) was 13.2 µM. It also gave a TGI (ACHN; read-out: Log TGI (converted)) of 3.02 µM, a GI50 (SN12C) of 2090 nM and a CC50 (SN12C; [2]) of 34.7 µM. For the same molecule, the TGI (SN12C; read-out: Log TGI (converted)) was 7.59 µM, the CC50 (TK-10; [2]) was 18.6 µM and the TGI (TK-10; read-out: Log TGI (converted)) was 2630 nM. The GI50 (UO-31) was 105 nM, the CC50 (UO-31; [2]) was > 100 µM and the TGI (UO-31; read-out: Log TGI (converted)) was > 100 µM. It also gave a GI50 (PC-3) of 138 nM, a CC50 (PC-3; [2]) of 47.9 µM and a TGI (PC-3; read-out: Log TGI (converted)) of 9.55 µM. The GI50 (DU-145) was 468 nM, the CC50 (DU-145; [2]) was 72.4 µM and the TGI (DU-145; read-out: Log TGI (converted)) was 14.1 µM. The GI50 (MCF7) was 61.7 nM, the CC50 (MCF7; [2]) was > 100 µM and the TGI (MCF7; read-out: Log TGI (converted)) was 26.9 µM. The GI50 (NCI/ADR-RES) was 2240 nM, the CC50 (NCI/ADR-RES; [2]) was 50.1 µM and the TGI (NCI/ADR-RES; read-out: Log TGI (converted)) was 6.61 µM. For the same molecule, the GI50 (MDA-MB-231) was 851 nM, the CC50 (MDA-MB-231; [2]) was 26.3 µM and the TGI (MDA-MB-231; read-out: Log TGI (converted)) was 3.47 µM. For the same molecule, the GI50 [1] was < 10 nM, the CC50 [1, 2] was > 100 µM and the TGI ([1]; read-out: Log TGI (converted)) was 363 nM. For the same molecule, the GI50 (MDA-MB-435) was 123 nM, the CC50 (MDA-MB-435; [2]) was 8.71 µM and the TGI (MDA-MB-435; read-out: Log TGI (converted)) was 1950 nM.
